Data from ChEMBL document CHEMBL3526048, “In vitro metabolism of rivoglitazone, a novel peroxisome proliferator-activated receptor γ agonist, in rat, monkey, and human liver microsomes and freshly isolated hepatocytes” (Drug Metab Dispos, 2011).

Assays:
[1] = Drug metabolism in monkey hepatocytes assessed as formation of 2-hydroxy-3-(4-((6-methoxy-1-methyl-1H-benzo[d]imidazol-2-yl)methoxy)phenyl)propanamide at 30 uM after 3 hrs by radio-HPLC/LC-MS/MS analysis in presence of NADPH-generating system and NADPH-generating system/SAM; conditions: cynomolgus monkey
Cytochrome P450 2D6 [2] = molecular target: T1, Cytochrome P450 2D6 (Homo sapiens, UniProt P10635); assay: (§1) Activity of human CYP2D6 expressed in microsomes isolated from baculovirus infected insect cell assessed as enzyme-mediated (2S,3S,4S,5R,6R)-3,4,5-trihydroxy-6-(5-(4-((6-methoxy-1-methyl-1H-benzo[d]imidazol-2-yl)methoxy)benzyl)-2,4-dioxothiazolidin-3-yl)tetrahydro-2H-pyran-2-carboxylic acid formation at 20 uM after 2 hrs by radio-HPLC/LC-MS/MS analysis in presence of UDPGA and UDPGA/SAM; assay type: ADME
T1 sequence (P10635 whole entry): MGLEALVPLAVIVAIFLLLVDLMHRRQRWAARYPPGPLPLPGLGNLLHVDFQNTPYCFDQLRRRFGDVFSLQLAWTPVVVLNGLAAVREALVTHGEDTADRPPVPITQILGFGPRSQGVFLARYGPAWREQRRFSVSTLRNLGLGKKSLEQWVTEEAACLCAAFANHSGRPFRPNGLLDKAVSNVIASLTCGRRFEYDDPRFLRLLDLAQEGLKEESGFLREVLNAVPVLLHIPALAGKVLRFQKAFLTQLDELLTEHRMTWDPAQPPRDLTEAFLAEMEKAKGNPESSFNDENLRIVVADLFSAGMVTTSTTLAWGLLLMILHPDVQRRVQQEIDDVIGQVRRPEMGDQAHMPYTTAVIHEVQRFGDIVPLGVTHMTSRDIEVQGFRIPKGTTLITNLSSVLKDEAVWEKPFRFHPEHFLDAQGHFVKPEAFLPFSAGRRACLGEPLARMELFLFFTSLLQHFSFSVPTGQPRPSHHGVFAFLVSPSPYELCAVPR

Cytochrome P450 2C8 [3] = molecular target: T2, Cytochrome P450 2C8 (Homo sapiens, UniProt P10632); assay: Activity of human CYP2C8 expressed in microsomes isolated from baculovirus infected insect cell assessed as enzyme-mediated 2-((4-((2,4-dioxothiazolidin-5-yl)methyl)phenoxy)methyl)-1-methyl-1H-benzo[d]imidazol-6-yl hydrogen sulfate formation at 20 uM after 2 hrs by radio-HPLC/LC-MS/MS analysis; assay type: ADME
T2 sequence (P10632 whole entry): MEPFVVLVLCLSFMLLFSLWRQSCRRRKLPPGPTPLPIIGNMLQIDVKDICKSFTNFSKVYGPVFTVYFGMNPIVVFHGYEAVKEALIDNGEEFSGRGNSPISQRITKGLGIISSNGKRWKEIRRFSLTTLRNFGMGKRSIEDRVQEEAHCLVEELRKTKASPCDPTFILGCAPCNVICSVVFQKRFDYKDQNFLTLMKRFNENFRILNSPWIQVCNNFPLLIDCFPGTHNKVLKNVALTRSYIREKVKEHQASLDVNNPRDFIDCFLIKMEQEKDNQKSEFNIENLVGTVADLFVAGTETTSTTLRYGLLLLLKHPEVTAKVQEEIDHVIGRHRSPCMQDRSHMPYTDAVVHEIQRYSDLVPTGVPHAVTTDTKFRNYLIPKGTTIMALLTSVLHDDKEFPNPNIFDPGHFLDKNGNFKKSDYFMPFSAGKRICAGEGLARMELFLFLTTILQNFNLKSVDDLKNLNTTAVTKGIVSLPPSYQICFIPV
How it was run: (§2)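 Baculovirus/insect-cell microsomes expressing single human CYPs, 1 mg/ml protein, with 50 mM potassium phosphate (pH 7.4) or 100 mM Tris-HCl (pH 7.5). NADPH-generating system: 2 mM NADP⁺, 20 mM glucose 6-phosphate, 2 units/ml G6PDH, 10 mM MgCl₂. [¹⁴C]rivoglitazone at 20 μM, 2 h at 37°C with shaking. Control used insect-cell control supersomes. Stopped with acetonitrile; supernatant concentrated under nitrogen; metabolites analysed by radio-HPLC, LC-MS and LC-MS/MS.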

Cytochrome P450 2D6 [4] = molecular target: T1, Cytochrome P450 2D6; assay: Activity of human CYP2D6 expressed in microsomes isolated from baculovirus infected insect cell assessed as enzyme-mediated 3-(4-((6-methoxy-1-methyl-1H-benzo[d]imidazol-2-yl)methoxy)phenyl)-2-(methylthio)propanamide formation at 20 uM after 2 hrs by radio-HPLC/LC-MS/MS analysis in presence of NADPH-generating system/SAM; assay type: ADME
Cytochrome P450 3A5 = Cytochrome P450 3A5 (Homo sapiens, UniProt P20815); assay: (§3) Activity of human CYP3A5 expressed in microsomes isolated from baculovirus infected insect cell assessed as enzyme-mediated 5-(4-((6-hydroxy-1-methyl-1H-benzo[d]imidazol-2-yl)methoxy)benzyl)thiazolidine-2,4-dione formation at 20 uM after 2 hrs by radio-HPLC/LC-MS/MS analysis in presence of NADPH-generating system and NADPH-generating system/SAM; assay type: ADME
Cytochrome P450 3A5, sequence (P20815 whole entry): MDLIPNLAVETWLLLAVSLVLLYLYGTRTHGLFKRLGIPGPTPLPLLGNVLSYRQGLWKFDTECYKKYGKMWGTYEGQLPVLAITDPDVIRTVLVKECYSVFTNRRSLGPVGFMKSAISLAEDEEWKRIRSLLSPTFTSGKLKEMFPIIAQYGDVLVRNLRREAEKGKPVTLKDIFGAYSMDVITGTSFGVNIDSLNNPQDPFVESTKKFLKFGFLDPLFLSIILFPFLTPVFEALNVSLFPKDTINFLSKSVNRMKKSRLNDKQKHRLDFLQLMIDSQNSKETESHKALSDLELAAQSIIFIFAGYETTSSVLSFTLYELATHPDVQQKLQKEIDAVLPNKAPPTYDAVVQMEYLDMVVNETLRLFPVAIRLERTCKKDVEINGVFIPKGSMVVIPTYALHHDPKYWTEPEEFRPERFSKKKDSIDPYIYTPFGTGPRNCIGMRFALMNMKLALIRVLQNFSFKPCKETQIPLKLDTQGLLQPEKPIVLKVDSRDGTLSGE
How it was run: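 cDNA-expressed human CYP3A5 in baculovirus-insect-cell microsomes (1 mg/ml protein) was incubated with [¹⁴C]rivoglitazone (20 μM) in 50 mM potassium phosphate (pH 7.4) or 100 mM Tris-HCl (pH 7.5). NADPH-generating system: 2 mM NADP⁺, 20 mM glucose 6-phosphate, 2 units/ml G6PDH, 10 mM MgCl₂. Incubation ran 2 h at 37°C with shaking; insect-cell control supersomes served as control. Acetonitrile stop, supernatant concentrated, then radio-HPLC, LC-MS and LC-MS/MS.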

[5] = molecular target: T3, UDP-glucuronosyltransferase 1A7 (Homo sapiens, UniProt Q9HAW7); assay: as §1, with “human UGT1A7” for “human CYP2D6”, “after 4” for “after 2”, “UDPGA” for “UDPGA and UDPGA/SAM”; assay type: ADME
T3 sequence (Q9HAW7 whole entry): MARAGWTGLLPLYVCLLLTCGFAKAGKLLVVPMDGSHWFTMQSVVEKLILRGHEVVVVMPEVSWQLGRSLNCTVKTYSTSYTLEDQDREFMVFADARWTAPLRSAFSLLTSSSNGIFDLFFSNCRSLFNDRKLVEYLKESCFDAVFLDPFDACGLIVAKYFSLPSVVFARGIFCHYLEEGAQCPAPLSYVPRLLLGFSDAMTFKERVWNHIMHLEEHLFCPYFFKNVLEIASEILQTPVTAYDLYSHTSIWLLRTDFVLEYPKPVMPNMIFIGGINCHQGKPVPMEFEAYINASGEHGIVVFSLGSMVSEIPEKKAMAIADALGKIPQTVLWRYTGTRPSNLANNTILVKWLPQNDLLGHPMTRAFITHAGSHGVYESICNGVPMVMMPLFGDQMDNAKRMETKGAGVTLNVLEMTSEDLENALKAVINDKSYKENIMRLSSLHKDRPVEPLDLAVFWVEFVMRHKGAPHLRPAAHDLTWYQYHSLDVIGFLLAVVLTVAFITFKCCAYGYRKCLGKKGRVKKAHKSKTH

[6] = Drug metabolism in human hepatocytes assessed as formation of (2S,3S,4S,5R,6R)-3,4,5-trihydroxy-6-(5-(4-((6-methoxy-1-methyl-1H-benzo[d]imidazol-2-yl)methoxy)benzyl)-2,4-dioxothiazolidin-3-yl)tetrahydro-2H-pyran-2-carboxylic acid at 30 uM after 3 hrs by radio-HPLC/LC-MS/MS analysis in presence of UDPGA and UDPGA/SAM; assay type: ADME, cell-based, Hepatocyte
Cytochrome P450 2C8 [7] = molecular target: T2, Cytochrome P450 2C8; assay: as §3, with “CYP2C8” for “CYP3A5”; assay type: ADME
How it was run: as §2

Liver microsome = assay: Drug metabolism in Sprague-Dawley rat liver microsomes assessed as formation of 3-(4-((6-methoxy-1-methyl-1H-benzo[d]imidazol-2-yl)methoxy)phenyl)-2-(methylsulfinyl)propanamide at 20 uM after 2 hrs by radio-HPLC/LC-MS/MS analysis in presence of NADPH-generating system/SAM; assay type: ADME
Cytochrome P450 2C9 = Cytochrome P450 2C9 (Homo sapiens, UniProt P11712); assay: Activity of human CYP2C9 expressed in microsomes isolated from baculovirus infected insect cell assessed as enzyme-mediated compound formation treated with [14C]-rivoglitazone at 20 uM after 2 hrs by radio-HPLC/LC-MS/MS analysis in presence of NADPH-generating system; assay type: ADME
Cytochrome P450 2C9, sequence (P11712 whole entry): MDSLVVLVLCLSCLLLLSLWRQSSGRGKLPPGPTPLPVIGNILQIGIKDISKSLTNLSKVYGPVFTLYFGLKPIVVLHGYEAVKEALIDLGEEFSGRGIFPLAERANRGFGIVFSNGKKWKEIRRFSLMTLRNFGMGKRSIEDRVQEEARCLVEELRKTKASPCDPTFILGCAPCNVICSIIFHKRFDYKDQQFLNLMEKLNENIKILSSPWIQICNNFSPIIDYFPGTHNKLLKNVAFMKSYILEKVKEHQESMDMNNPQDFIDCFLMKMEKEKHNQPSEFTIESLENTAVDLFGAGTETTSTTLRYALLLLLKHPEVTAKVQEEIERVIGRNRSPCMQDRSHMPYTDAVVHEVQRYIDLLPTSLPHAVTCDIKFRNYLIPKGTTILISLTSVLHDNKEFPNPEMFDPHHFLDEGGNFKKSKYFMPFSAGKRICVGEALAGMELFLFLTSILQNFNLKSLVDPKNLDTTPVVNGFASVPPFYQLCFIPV
How it was run: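 Baculovirus-insect-cell microsomes expressing the human CYP (1 mg/ml protein) were incubated with [14C]rivoglitazone (20 μM) in 50 mM potassium phosphate (pH 7.4) or 100 mM Tris-HCl (pH 7.5) with an NADPH-generating system (2 mM NADP+, 20 mM glucose 6-phosphate, 2 units/ml G6PDH, 10 mM MgCl2) for 2 h at 37°C. Insect-cell control supersomes served as the control. Reactions were stopped with acetonitrile, and the concentrated supernatants were analysed by radio-HPLC, LC-MS and LC-MS/MS.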

Drug metabolism [1]	Drug metabolism (Cytochrome P450 2D6 [2])	Drug metabolism (Cytochrome P450 2C8 [3])	Drug metabolism (Cytochrome P450 2D6 [4])	Drug metabolism (Cytochrome P450 3A5)	Drug metabolism [5]	Drug metabolism [6]	Drug metabolism (Cytochrome P450 2C8 [7])	Drug metabolism (Liver microsome)	Drug metabolism (Cytochrome P450 2C9)	Compound
metabolite_not_detected	metabolite_not_detected	metabolite_not_detected	metabolite_not_detected	metabolite_detected	metabolite_not_detected	metabolite_detected	metabolite_detected	metabolite_detected		COc1ccc2nc(COc3ccc(C[14CH]4SC(=O)NC4=O)cc3)n(C)c2c1.Cl (racemic)
									metabolite_detected	COc1ccc2nc(COc3ccc(CC(S)C(=O)O)cc3)n(C)c2c1 (stereo not given)
